Laboratory results as given in ChEMBL document CHEMBL1124258, “(Imidazo[1,2-a]pyrimidin-2-yl)phenylmethanones and related compounds as potential nonsedative anxiolytics” (J Med Chem, 1988).

Experiments:
[1] = biological target: GABA-A receptor; anion channel; assay: Inhibition of 0.6 nM [3H]flunitrazepam binding to GABA-A central benzodiazepine receptor of rat forebrain membrane
In short: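 Rat forebrain membranes with [3H]flunitrazepam at 0.6 nM, modified Squires–Braestrup method. IC50 (nM) read from displacement curves of at least four concentrations, each in triplicate.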

[2] = species: Rattus norvegicus; assay: Minimum Effective Dose (MED) was measured using Food-Conflict test in rats; type: functional; settings: read-out: MED
In short: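 Male Lister rats on alternating schedule: five 4-min FI30 unpunished and 3-min FR5 punished components (food-motivated). Oral dosing, first at 50 mg/kg in four rats, then at decreasing doses if active until the minimum effective dose was reached.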

[3] = species: Rattus norvegicus; assay: Minimum Effective Dose(MED was measured by using Licking-Conflict test in rats; type: functional; settings: read-out: MED
In short: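 Rats trained to stable suppression of drinking at tone onset. Each session had 1 min unpunished drinking, then a tone lasting through a 3-min punished period.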

[4] = species: Mus musculus; assay: Sedative/muscle relaxant effect in mice by using Rotating-Drum test; type: functional
In short: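 Male CD-1 mice were placed on a rotating drum (3 cm diameter, 16 rev/min) 1 h after dosing. Mean time on the drum for groups of 10 was expressed as a percentage of the control group mean.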

[5] = tested on: Mus musculus; assay: Anticonvulsant activity in CD-1 mice with 120 mg/kg of leptazol; type: functional
In short: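 Male CD-1 mice challenged with leptazol at 120 mg/kg, following Everett and Richards. ED50 (mg/kg po) with 95% confidence limits by Litchfield–Wilcoxon where the doses allowed.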

[6] = species: Mus musculus; assay: Muscle relaxation in mice by using Pull-Up test; type: functional

Row | SMILES | IC50 [1] [nM] | minimal effective dose [2] [mg/kg] | also measured
1 | CCCC(=O)c1cn2c(cc(OC)c3cc(CC)ccc32)n1 | 535 | 20 | –
2 | CCCCc1c(OC)nc2nc(C(=O)c3ccccc3)cn2c1C | 42 | 2 | –
3 | CCc1ccc2c(c1)c(OC)cc1nc(C(=O)c3ccccn3)cn12 | 9 | 5 | –
4 | CCc1c(OC)nc2nc(C(=O)c3ccccc3)cn2c1CC | 107 | 2 | –
5 | C=CCc1c(OC)nc2nc(C(=O)c3ccccc3)cn2c1CC | 42 | 10 | –
6 | CCc1ccc2c(c1)sc1nc(C(=O)c3ccccc3)cn12 | 740 | – | –
7 | COc1cc2nc(C(=O)c3ccccc3)cn2c2ccc(C)cc12 | 21 | 5 | –
8 | COc1nc2nc(C(=O)c3ccccc3)cn2c(C)c1CC1CC1 | 30 | 10 | –
9 | CCOc1nc2nc(C(=O)c3ccccc3)cn2c2c1CCCCC2 | 4000 | 5 | –
10 | CCCc1c(SC)nc2nc(C(=O)c3ccccc3)cn2c1CC | 47 | 10 | –
11 | CCc1ccc2c(c1)c(OC)c(C)c1nc(C(=O)c3ccccc3)cn12 | 7 | 2 | –
12 | CCc1ccc2c(c1)c(OC)cc1nc(C(C)=O)cn12 | 1300 | 20 | –
13 | CCOc1nc2nc(C(=O)c3ccccc3)cn2c2c1CCCC2 | 2000 | > 50 | –
14 | CCCc1cc(OC)nc2nc(C(=O)c3ccccc3)cn12 | 535 | 1 | –
15 | O=C(Nc1cccc(Cl)c1)c1cn2c(n1)sc1ccccc12 | > 10000 | – | –
16 | CCc1cc(OC)nc2nc(C(=O)c3ccccc3)cn12 | 295 | 2 | –
17 | COc1nc2nc(C(=O)c3ccccc3)cn2c2c1CSCC2 | 185 | 20 | –
18 | CSc1nc2nc(C(=O)c3ccccc3)cn2c2c1CCCC2 | 9 | 10 | –
19 | COc1nc2nc(C(=O)c3ccccc3)cn2c2c1CCCC2 | 61 | 5 | minimal effective dose [3]: 5 mg/kg; ED50 [4]: 200 mg/kg; ED50 [5]: 100 mg/kg; ED50 [6]: 500 mg/kg
20 | CCC(=O)c1cn2c(cc(OC)c3cc(CC)ccc32)n1 | 135 | 10 | –
21 | CCOC(=O)c1cn2c(n1)sc1ccccc12 | 120 | – | –
22 | COc1ccc(C(=O)c2cn3c(cc(OC)c4ccccc43)n2)cc1 | 37 | > 50 | –
23 | COC(=O)c1cn2c(n1)sc1ccccc12 | 60 | – | –

Row | SMILES | IC50 [1] [nM] | minimal effective dose [2] [mg/kg] | also measured
24 | COc1cc2nc(C(=O)c3ccc(Cl)cc3)cn2c2ccccc12 | 96 | > 50 | –
25 | COc1cc2nc(C(=O)c3cccs3)cn2c2ccccc12 | 24 | > 50 | –
26 | CC1(C)COC(c2cn3c(n2)sc2ccccc23)=N1 | > 10000 | – | –
27 | CCSc1nc2nc(C(=O)c3ccccc3)cn2c2c1CCC2 | 1850 | 50 | –
28 | CCCCc1cc(OC)nc2nc(C(=O)c3ccccc3)cn12 | 340 | 10 | –
29 | COc1nc2nc(C(=O)c3ccccc3)cn2c(C)c1OC | 1000 | 5 | –
30 | CSc1cc(C)n2cc(C(=O)c3ccccc3)nc2n1 | 190 | 5 | –
31 | CCOC(=O)c1cn2c(n1)sc1cc(CC)ccc12 | 4000 | – | –
32 | COc1nc2nc(C(=O)c3ccccc3)cn2c2c1CSC2 | 430 | > 50 | –
33 | CCOC(=O)N1Cc2c(OC)nc3nc(C(=O)c4ccccc4)cn3c2C1 | 10000 | 50 | –
34 | COc1cc2nc(C(=O)c3ccccc3)cn2c2cc(C)c(C)cc12 | 100 | 5 | –
35 | O=C(OCc1ccccc1)c1cn2c(n1)sc1ccccc12 | 50 | – | –
36 | CCc1cn2cc(C(=O)c3ccccc3)nc2nc1OC | 1500 | 5 | –
37 | CSc1nc2nc(C(=O)c3ccccc3)cn2c2c1CCC(C)C2 (stereo not drawn) | 76 | 50 | –
38 | O=C(c1ccccc1)c1cn2c(n1)sc1ccccc12 | 85 | – | –
39 | C=CCc1c(SC)nc2nc(C(=O)c3ccccc3)cn2c1C | 8 | 5 | –
40 | O=C(O)c1cn2c(n1)sc1ccccc12 | > 10 | – | –
41 | CNC1=Nc2ccc(Cl)cc2C(c2ccccc2)=[N+]([O-])C1 [CHLORDIAZEPOXIDE] | – | 5 | minimal effective dose [3]: 2 mg/kg; ED50 [4]: 6.8 mg/kg; ED50 [5]: 1.9 mg/kg; ED50 [6]: 16 mg/kg
42 | CCCCc1ccc2c(c1)c(OC)cc1nc(C(=O)c3ccccc3)cn12 | 25 | 10 | –
43 | CCc1c(OC)nc2nc(C(=O)c3ccccc3)cn2c1C [DIVAPLON] | 56 | 2 | minimal effective dose [3]: 2 mg/kg; ED50 [4]: 200 mg/kg; ED50 [5]: 21 mg/kg; ED50 [6]: 200 mg/kg
44 | CCCc1c(OC)nc2nc(C(=O)c3ccccc3)cn2c1C | 85 | 5 | minimal effective dose [3]: 5 mg/kg; ED50 [4]: 100 mg/kg; ED50 [5]: 200 mg/kg; ED50 [6]: 100 mg/kg
45 | COc1nc2nc(C(=O)c3ccccc3)cn2c2c1CCC(C)C2 (stereo not drawn) | 135 | 10 | –
46 | CCCc1cc(SC)nc2nc(C(=O)c3ccccc3)cn12 | 89 | 10 | –

Row | SMILES | IC50 [1] [nM] | minimal effective dose [2] [mg/kg] | also measured
47 | CC(C)OC(=O)c1cn2c(n1)sc1ccccc12 | 160 | – | –
48 | CSc1nc2nc(C(=O)c3ccccc3)cn2c2c1CSCC2 | 24 | 50 | –
49 | C=CCc1c(OC)nc2nc(C(=O)c3ccccc3)cn2c1C | 45 | 5 | minimal effective dose [3]: 10 mg/kg; ED50 [4]: 100 mg/kg; ED50 [5]: 54 mg/kg
50 | CCCc1ccc2c(c1)c(OC)cc1nc(C(=O)c3ccccc3)cn12 | 16 | 2 | –
51 | CSc1nc2nc(C(=O)c3ccccc3)cn2c2c1CCC2 | 35 | 2 | –
52 | COc1cc2nc(C(=O)c3ccccc3)cn2c2ccccc12 | 57 | 5 | –
53 | CCCc1c(OC)nc2nc(C(=O)c3ccccc3)cn2c1CC | 34 | 10 | –
54 | COc1nc2nc(C(=O)c3ccccc3)cn2c2c1CCCCC2 | 125 | 10 | –
55 | COc1cc2nc(C(=O)c3ccccc3)cn2c2ccc(C(C)C)cc12 | 10 | 5 | –
56 | COc1nc2nc(C(=O)c3ccccc3)cn2c2c1CCC2 | 200 | 20 | –
57 | O=C(Nc1nccs1)c1cn2c(n1)sc1ccccc12 | > 10 | – | –
58 | CCc1ccc2c(c1)c(OC)c(CC)c1nc(C(=O)c3ccccc3)cn12 | 135 | 20 | –
59 | CCOc1nc2nc(C(=O)c3ccccc3)cn2c2c1CCC2 | > 10000 | 50 | –
60 | CCCCc1c(OC)nc2nc(C(=O)c3ccccc3)cn2c1CC | 34 | 10 | –
61 | CCOC(=O)Cc1cn2c(n1)sc1ccccc12 | > 10 | – | –
62 | CCCOC(=O)c1cn2c(n1)sc1ccccc12 | 470 | – | –
63 | COc1cc(C)n2cc(C(=O)c3ccccc3)nc2n1 | 800 | 5 | –
64 | COc1cc2nc(C(=O)c3ccccc3)cn2c2ccc(F)cc12 | 20 | 10 | –
65 | CCOc1nc2nc(C(=O)c3ccccc3)cn2c2c1CSCC2 | > 10000 | > 50 | –
66 | COc1cc2nc(C(=O)c3ccc(C)cc3)cn2c2ccccc12 | 19 | > 50 | –
67 | O=C(OC1CCCCC1)c1cn2c(n1)sc1ccccc12 | 7100 | – | –
